Blank lines part the entries; values can stand above or below the compound they belong to.
Columns and labels:
[1] = target: Sodium/hydrogen exchanger 1 (Homo sapiens, UniProt P19634); assay: Screened in AP1 cells expressing human NHE-1 for sodium hydrogen exchange activity; assay type: functional, cell-based
Procedure, shortened: (§1)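 AP1 cell monolayers expressing the given human NHE isoform, loaded with BCECF-AM (5 µM final, 30 min, room temperature) in NaCl-HEPES pH 7.3. Acid load by NH4Cl-HEPES for 9 min, then washes in Na+-free choline buffer. Drug preincubation 7.5 min, then NaCl added (135 mM final). Fluorescence 485/444 nm excitation ratio (538 nm emission) read after 5 min, minus no-NaCl activity. IC50 from 8-point dose-response curve, mean ± SEM of several experiments.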

[2] = Oral bioavailability in rat; assay type: ADME, organism-based; settings: in vivo
Procedure, shortened: (§2)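 Rats (n = 3) given a single 10 µmol/kg dose either intra-arterially or orally. Plasma samples analysed by LC/MS/MS. PK parameters are means ± SEM of the three animals.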

[3] = Half life period in rats was determined; assay type: ADME, organism-based; settings: rat, in vivo; procedure, shortened: as §2
[4] = Plasma clearance in rats was determined; assay type: ADME, organism-based; settings: rat; procedure, shortened: as §2
[5] = Volume distribution at steady state in rats was determined; assay type: ADME, organism-based; settings: rat, in vivo; read-out: VSS; procedure, shortened: as §2
[6] = target: T1, Sodium/hydrogen exchanger 3 (Homo sapiens, UniProt P48764); assay: Compound is screened in AP1 cells expressing human NHE-3 for sodium hydrogen exchange activity; assay type: functional, cell-based; procedure, shortened: as §1
T1 sequence (P48764 whole entry): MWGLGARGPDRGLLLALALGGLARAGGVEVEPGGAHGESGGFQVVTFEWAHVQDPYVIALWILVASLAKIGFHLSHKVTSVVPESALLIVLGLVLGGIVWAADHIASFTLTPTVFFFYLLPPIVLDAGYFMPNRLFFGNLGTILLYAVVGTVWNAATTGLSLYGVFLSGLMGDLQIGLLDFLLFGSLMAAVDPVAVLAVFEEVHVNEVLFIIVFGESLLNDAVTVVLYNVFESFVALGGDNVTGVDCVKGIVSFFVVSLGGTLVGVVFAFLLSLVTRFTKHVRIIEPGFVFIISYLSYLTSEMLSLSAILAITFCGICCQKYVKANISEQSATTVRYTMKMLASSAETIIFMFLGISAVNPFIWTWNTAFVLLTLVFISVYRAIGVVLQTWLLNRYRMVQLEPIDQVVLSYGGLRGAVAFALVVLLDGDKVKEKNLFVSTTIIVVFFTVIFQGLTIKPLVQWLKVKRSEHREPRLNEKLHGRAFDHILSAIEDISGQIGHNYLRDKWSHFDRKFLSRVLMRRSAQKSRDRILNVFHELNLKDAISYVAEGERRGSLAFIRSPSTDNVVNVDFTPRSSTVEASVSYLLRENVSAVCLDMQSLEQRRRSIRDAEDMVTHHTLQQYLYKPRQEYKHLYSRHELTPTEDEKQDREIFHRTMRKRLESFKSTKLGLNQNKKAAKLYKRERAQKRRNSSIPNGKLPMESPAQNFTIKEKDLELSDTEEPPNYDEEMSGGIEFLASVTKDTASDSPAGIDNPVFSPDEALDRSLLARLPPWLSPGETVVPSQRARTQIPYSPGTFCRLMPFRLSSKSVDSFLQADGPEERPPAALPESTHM

[7] = target: T2, Sodium/hydrogen exchanger 5 (Homo sapiens, UniProt Q14940); assay: Compound is screened in AP1 cells expressing human NHE-5 for sodium hydrogen exchange activity; assay type: functional, cell-based; procedure, shortened: as §1
T2 sequence (Q14940 whole entry): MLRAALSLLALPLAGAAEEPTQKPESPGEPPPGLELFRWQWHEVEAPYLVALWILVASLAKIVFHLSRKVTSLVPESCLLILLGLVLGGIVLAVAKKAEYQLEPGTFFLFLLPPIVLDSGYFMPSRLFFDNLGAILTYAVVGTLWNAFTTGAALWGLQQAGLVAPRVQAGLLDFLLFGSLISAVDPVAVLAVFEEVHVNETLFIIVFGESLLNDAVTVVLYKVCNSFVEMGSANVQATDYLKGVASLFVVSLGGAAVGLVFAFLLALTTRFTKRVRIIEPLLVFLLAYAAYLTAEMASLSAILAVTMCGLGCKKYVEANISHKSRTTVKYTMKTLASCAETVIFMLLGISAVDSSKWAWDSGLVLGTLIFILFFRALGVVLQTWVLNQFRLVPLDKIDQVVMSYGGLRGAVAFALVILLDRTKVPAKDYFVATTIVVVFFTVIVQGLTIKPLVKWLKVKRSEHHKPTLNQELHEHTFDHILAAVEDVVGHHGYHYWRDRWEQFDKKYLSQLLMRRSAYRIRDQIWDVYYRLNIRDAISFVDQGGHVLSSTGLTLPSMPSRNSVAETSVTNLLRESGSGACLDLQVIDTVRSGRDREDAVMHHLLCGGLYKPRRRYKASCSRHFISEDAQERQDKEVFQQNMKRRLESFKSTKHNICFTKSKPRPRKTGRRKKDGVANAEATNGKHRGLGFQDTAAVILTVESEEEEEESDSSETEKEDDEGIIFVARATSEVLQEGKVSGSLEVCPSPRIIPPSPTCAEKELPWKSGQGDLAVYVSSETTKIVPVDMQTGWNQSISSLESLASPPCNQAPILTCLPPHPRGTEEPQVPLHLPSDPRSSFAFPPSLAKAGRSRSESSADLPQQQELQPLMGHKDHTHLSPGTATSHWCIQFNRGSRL

[8] = target: T3, Sodium/hydrogen exchanger 2 (Homo sapiens, UniProt Q9UBY0); assay: Compound is screened in AP1 cells expressing human NHE-2 for sodium hydrogen exchange activity; assay type: functional, cell-based; procedure, shortened: as §1
T3 sequence (Q9UBY0 whole entry): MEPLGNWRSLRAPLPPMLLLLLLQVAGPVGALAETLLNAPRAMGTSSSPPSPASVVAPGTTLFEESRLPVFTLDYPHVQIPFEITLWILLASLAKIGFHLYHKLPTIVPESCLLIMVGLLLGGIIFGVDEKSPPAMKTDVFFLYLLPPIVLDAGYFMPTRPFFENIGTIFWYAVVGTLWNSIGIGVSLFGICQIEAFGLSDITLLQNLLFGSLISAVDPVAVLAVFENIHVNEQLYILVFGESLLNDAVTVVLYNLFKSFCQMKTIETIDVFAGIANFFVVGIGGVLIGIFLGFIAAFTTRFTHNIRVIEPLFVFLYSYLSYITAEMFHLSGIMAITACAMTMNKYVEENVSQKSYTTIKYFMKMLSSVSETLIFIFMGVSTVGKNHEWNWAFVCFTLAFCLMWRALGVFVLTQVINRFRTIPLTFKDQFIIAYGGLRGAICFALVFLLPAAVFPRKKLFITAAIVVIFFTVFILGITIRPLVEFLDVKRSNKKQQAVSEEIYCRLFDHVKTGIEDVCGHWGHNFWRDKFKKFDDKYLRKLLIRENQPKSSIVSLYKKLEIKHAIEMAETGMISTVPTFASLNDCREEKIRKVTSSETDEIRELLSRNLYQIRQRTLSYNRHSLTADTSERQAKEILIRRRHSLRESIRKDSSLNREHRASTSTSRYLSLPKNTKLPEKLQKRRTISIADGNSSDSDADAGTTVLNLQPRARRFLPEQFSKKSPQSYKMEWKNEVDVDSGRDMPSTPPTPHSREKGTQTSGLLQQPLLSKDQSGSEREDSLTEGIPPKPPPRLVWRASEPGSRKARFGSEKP

Chain of Sodium/hydrogen exchanger 1 (P19634 whole entry, canonical isoform): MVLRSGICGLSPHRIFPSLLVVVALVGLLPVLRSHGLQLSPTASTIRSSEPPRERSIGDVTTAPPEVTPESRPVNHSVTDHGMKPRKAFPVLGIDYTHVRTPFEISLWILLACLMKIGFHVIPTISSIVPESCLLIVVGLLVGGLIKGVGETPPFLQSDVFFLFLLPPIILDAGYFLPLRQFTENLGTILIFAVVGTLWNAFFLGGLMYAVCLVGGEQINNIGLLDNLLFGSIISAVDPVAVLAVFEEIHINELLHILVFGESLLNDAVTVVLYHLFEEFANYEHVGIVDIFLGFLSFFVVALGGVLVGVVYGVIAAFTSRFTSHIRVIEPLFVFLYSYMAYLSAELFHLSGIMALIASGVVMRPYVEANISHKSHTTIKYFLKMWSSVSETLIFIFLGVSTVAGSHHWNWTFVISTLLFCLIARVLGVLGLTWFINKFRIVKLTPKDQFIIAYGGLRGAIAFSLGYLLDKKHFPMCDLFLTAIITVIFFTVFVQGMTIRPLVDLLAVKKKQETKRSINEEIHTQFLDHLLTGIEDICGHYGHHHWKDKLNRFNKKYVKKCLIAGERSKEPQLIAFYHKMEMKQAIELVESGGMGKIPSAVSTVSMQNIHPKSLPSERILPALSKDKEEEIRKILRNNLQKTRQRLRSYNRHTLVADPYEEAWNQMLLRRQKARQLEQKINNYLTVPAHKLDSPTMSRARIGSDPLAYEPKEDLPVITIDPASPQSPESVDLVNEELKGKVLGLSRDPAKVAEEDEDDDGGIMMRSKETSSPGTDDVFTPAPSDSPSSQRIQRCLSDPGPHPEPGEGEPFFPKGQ

- IC50 [1]: 32 nM
SMILES: Cc1cc([C@@H]2[C@@H](C(=O)N=C(N)N)C2(C)C)ccc1F

- IC50 [1]: 1600 nM
SMILES: N=C(N)NC(=O)[C@H]1C[C@@H]1c1cccc([N+](=O)[O-])c1

- bioavailability [2]: 13%
- half-life [3]: 3.4 h
- clearance [4]: 143 mL/min/kg
- IC50 [1]: 40 nM
- Vd [5]: 21 L/kg
SMILES: N=C(N)NC(=O)[C@H]1C[C@@H]1c1cc(Cl)ccc1Cl

- IC50 [1]: 17 nM
SMILES: CC(C)c1cc([C@@H]2[C@@H](C(=O)N=C(N)N)C2(C)C)ccc1F

- IC50 [1]: 980 nM
SMILES: N=C(N)NC(=O)[C@H]1C[C@@H]1c1ccccc1Cl

- IC50 [1]: > 30000 nM
SMILES: CC(C)c1ccc([C@H]2C[C@@H]2C(=O)NC(=N)N)cc1

- IC50 [1]: 90 nM
SMILES: N=C(N)NC(=O)[C@H]1C[C@@H]1c1ccc(F)c(Br)c1

- IC50 [1]: 5 nM
SMILES: CCc1cc([C@@H]2[C@@H](C(=O)NC(=N)N)C2(C)C)ccc1F

- IC50 [1]: 3500 nM
SMILES: N=C(N)NC(=O)[C@H]1C[C@@H]1c1ccccc1

- IC50 [1]: 1600 nM
SMILES: N=C(N)NC(=O)[C@H]1C[C@@H]1c1ccc(F)cc1

- bioavailability [2]: 47%
- half-life [3]: 8 h
- clearance [4]: 44 mL/min/kg
- IC50 [1]: 5 nM
- Vd [5]: 23 L/kg
SMILES: CC1(C)[C@H](C(=O)N=C(N)N)[C@H]1c1cc(Cl)ccc1Cl

- IC50 [1]: 2900 nM
SMILES: N=C(N)NC(=O)[C@H]1C[C@@H]1c1ccc(Cl)cc1

- IC50 [1]: 69 nM
SMILES: CC1(C)[C@H](C(=O)N=C(N)N)[C@H]1c1ccccc1

- IC50 [1]: 540 nM
SMILES: COc1cccc([C@H]2C[C@@H]2C(=O)NC(=N)N)c1

- bioavailability [2]: 49%
- half-life [3]: 1.3 h
- clearance [4]: 120 mL/min/kg
- IC50 [1]: 120 nM
- Vd [5]: 6 L/kg
SMILES: N=C(N)NC(=O)[C@H]1C[C@@H]1c1cccc2c1CCO2

- IC50 [1]: 14 nM
SMILES: CC1(C)[C@H](C(=O)NC(=N)N)[C@H]1c1cccc(Cl)c1

- IC50 [1]: 12 nM
SMILES: COc1cccc([C@@H]2[C@@H](C(=O)NC(=N)N)C2(C)C)c1

- IC50 [1]: 280 nM
SMILES: N=C(N)NC(=O)[C@H]1C[C@@H]1c1cccc(Cl)c1

- IC50 [1]: > 30000 nM
SMILES: N=C(N)NC(=O)[C@H]1C[C@@H]1c1ccc([N+](=O)[O-])cc1

- IC50 [1]: 3 nM
SMILES: CC1(C)[C@H](C(=O)N=C(N)N)[C@H]1c1ccc(F)c(Br)c1

- IC50 [1]: 6 nM
SMILES: CC1(C)[C@H](C(=O)NC(=N)N)[C@H]1c1cc(Cl)cc(Cl)c1

- bioavailability [2]: 63%
- half-life [3]: 3 h
- clearance [4]: 74 mL/min/kg
- IC50 [1]: 9 nM
- IC50 [6]: > 30000 nM
- IC50 [7]: 3360 nM
- IC50 [8]: 1800 nM
- Vd [5]: 8.6 L/kg
SMILES: CC1(C)[C@H](C(=O)N=C(N)N)[C@H]1c1cccc2c1CCO2

- IC50 [1]: 3400 nM
- IC50 [6]: > 30000 nM
- IC50 [7]: > 30000 nM
- IC50 [8]: 62000 nM
SMILES: CC(C)c1ccc(C(=O)NC(=N)N)cc1S(C)(=O)=O [CARIPORIDE]

- IC50 [1]: 380 nM
- IC50 [6]: > 30000 nM
- IC50 [7]: > 30000 nM
- IC50 [8]: 17000 nM
SMILES: Cc1cc(-n2cccc2)c(S(C)(=O)=O)cc1C(=O)NC(=N)N [ENIPORIDE]
